Results from different studies.
Target: Mitogen-activated protein kinase kinase kinase 20 (MAP3K20, Homo sapiens, UniProt Q9NYL2)

| SMILES | test | conditions | measurement | result |
| --- | --- | --- | --- | --- |
| Cn1cc(-c2cccc(N3CCc4c(sc5c4CC(C)(C)C5)C3=O)c2CO)cc(Nc2ccncn2)c1=O | enzyme activity, inhibitor | 1 µM | inhibition | -1% |
| COc1ncccc1-c1cnn2ccc(N3CCN(C(=O)OC(C)C)CC3)nc12 | binding, competition with immobilised ligand | 1 µM | remaining binding | 78% |
| CC(C)(C)c1cc(C=C(C#N)C#N)cc(Br)c1O | enzyme activity, inhibitor | 0.5 µM | remaining activity | 91.2% |
| Cc1ccc(C(=O)Nc2ccc(CN3CCN(C)CC3)c(C(F)(F)F)c2)cc1C#Cc1cnc2cccnn12 | thermal stability, DSF | 10 µM | ΔTm | 15 °C |
| Cn1cc(-c2cc(F)cc(N3CCn4c(cc5c4CCCC5)C3=O)c2CO)cc(Nc2ccc(N3CCN(C4COC4)CC3)cn2)c1=O | enzyme activity, inhibitor | 0.1 µM | inhibition | -3% |
| Cn1cncc1[C@](O)(COc1ccc(C#N)cc1-c1ccc(OC(F)(F)F)cc1)c1ccc(C#N)cc1 | cell-free assay, competition with immobilised ligand | 1 µM | remaining binding | 100% |
| Nc1ncc(-c2nc(N3CCOCC3)nc(N3CCOCC3)n2)c(C(F)F)n1 | binding, competition with immobilised ligand | 10 µM | remaining binding | 80% |
| COc1cc(Nc2ncc(F)c(Nc3ccc4c(n3)NC(=O)C(C)(C)O4)n2)cc(OC)c1OC | binding | 10 µM | inhibition | 44% |
| O=c1[nH]c2ccccc2n1C1CCN(Cc2ccc(-c3[nH]c4cc5ncnc5cc4nc3-c3ccccc3)cc2)CC1 | cell-free assay | 0.5 µM | remaining signal | 106% |
| Cc1nn(C)cc1-c1nc2c(N3CCN(Cc4ccc(Cl)cc4)CC3)c(Cl)cnc2[nH]1 | binding, competition with immobilised ligand | 1 µM | remaining binding | 71% |
